The term MIC denotes the least concentration at which growth counts as inhibited. The low end stands for inhibition by little substance, the high end for a need for much substance.

Values after ≈ are worked out from the molar mass of the structure shown.

Seven compounds from ChEMBL document CHEMBL1156256, “Poly(ethylene glycol) (PEG-400) as an alternative reaction solvent for the synthesis of some new 1-(4-(4'-chlorophenyl)-2-thiazolyl)-3-aryl-5-(2-butyl-4-chloro-1H-imidazol-5yl)-2-pyrazolines and their in vitro antimicrobial evaluation” (2010) can be followed below.

The test system of one experiment is Bacillus subtilis. In words: Antibacterial activity against Bacillus subtilis MTCC 441 after 24 hrs by agar diffusion method. In kind it is functional. The conditions noted are these: for MIC: Bacillus subtilis, MTCC 441, 24 h. In short, it runs like this: (§1)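 Agar well diffusion following NCCLS. Bacteria kept on nutrient agar slants at 37 ± 0.5 °C for 24 h. Nutrient agar plates seeded with 0.1 mL of culture suspension in 0.85% sterile saline (10⁵ CFU/mL). Plates incubated at 37 ± 0.5 °C for 24 h. Zone of inhibition recorded in mm, and MIC noted. 1% DMSO used as control.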
Background: In agar diffusion tests the substance spreads into inoculated agar from a disc or well.

Another experiment relates to Escherichia coli. The experiment can be described thus: Antibacterial activity against Escherichia coli MTCC 2939 after 24 hrs by agar diffusion method. It counts as functional. The conditions noted are these: for MIC: Escherichia coli, MTCC 2939, 24 h. In short, it runs like this:
as §1

The next experiment has as its system Salmonella enterica. The experiment can be described thus: Antibacterial activity against Salmonella typhi MTCC 98 after 24 hrs by agar diffusion method. It counts as functional, Salmonella enterica subsp. enterica serovar Typhi. As to conditions: for MIC: Salmonella enterica, MTCC 98, 24 h. In short, it runs like this: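 NCCLS agar diffusion. Strain kept on nutrient agar slant at 37 ± 0.5 °C for 24 h. Nutrient agar plates seeded with 0.1 mL of a 10⁵ CFU/mL suspension in sterile 0.85% saline. Plates incubated at 37 ± 0.5 °C for 24 h. Read-out: zone of inhibition (mm) and MIC.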

A further experiment deals with Aspergillus niger. In words: Antifungal activity against Aspergillus niger MTCC 281 after 24 to 48 hrs by agar diffusion method. It counts as functional. As to conditions: for MIC: Aspergillus niger, MTCC 281. The procedure, abridged:
(§2)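 Fungi grown on potato dextrose agar slants at 27 ± 0.2 °C for 24–48 h until sporulation. Spores suspended in sterile water with 1% Tween-80 and counted by haemocytometer (10⁶ CFU/mL). 0.1 mL spread on 2% agar PDA plates and held at 27 °C for 12 h. Wells then received 0.1 mL of compound at graded concentrations for MIC. Plates refrigerated 20 min for diffusion, then incubated at 27 ± 0.2 °C for […]. Zone read in mm. 1% DMSO used as control.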

For a further experiment, the system named is Penicillium chrysogenum. In words: Antifungal activity against Penicillium chrysogenum MTCC 160 after 24 to 48 hrs by agar diffusion method. In kind it is functional. As to conditions: for MIC: Penicillium chrysogenum, MTCC 160. In short, it runs like this: as §2
The next experiment relates to Fusarium verticillioides. In words: Antifungal activity against Fusarium moniliforme MTCC 156 after 24 to 48 hrs by agar diffusion method. In kind it is functional. The conditions noted are these: for MIC: Fusarium verticillioides, MTCC 156. The procedure, abridged:
as §2

The subject of a further experiment is Trichoderma viride. In words: Antifungal activity against Trichoderma viride MTCC 167 after 24 to 48 hrs by agar diffusion method. In kind it is functional. As to conditions: for MIC: Trichoderma viride, MTCC 167. In short, it runs like this: as §2
For a further experiment, the system named is Candida albicans. The experiment can be described thus: Antifungal activity against Candida albicans MTCC 183 after 24 to 48 hrs by agar diffusion method. It counts as functional. The conditions noted are these: for MIC: Candida albicans, MTCC 183. The procedure, abridged:
as §2

The test system of another experiment is Staphylococcus aureus. The experiment can be described thus: Antibacterial activity against Staphylococcus aureus MTCC 96 after 24 hrs by agar diffusion method. In kind it is functional. As to conditions: for MIC: Staphylococcus aureus, MTCC 96, 24 h. The procedure, abridged:
as §1

Regarding `CCCCc1nc(Cl)c(C2CC(c3cc(I)cc(I)c3O)=NN2c2nc(-c3ccc(Cl)cc3)cs2)[nH]1` (stereo not drawn), the “inhibition zone (IZ)” value in the experiment on Bacillus subtilis amounted to 20 mm; in the experiment with Escherichia coli it was 20 mm; in the experiment with Salmonella enterica it was 18 mm; with Aspergillus niger, 19 mm; in the experiment on Penicillium chrysogenum, 16 mm; in the experiment on Fusarium verticillioides it was 16 mm. Also, the “inhibition zone (IZ)” value in the experiment on Trichoderma viride came out at 20 mm; in the experiment with Candida albicans, 18 mm; with Staphylococcus aureus, 16 mm. The MIC in the experiment on Bacillus subtilis, in the experiment on Escherichia coli, with Salmonella enterica, against Aspergillus niger, in the experiment with Penicillium chrysogenum and against Fusarium verticillioides was 25 µg/mL (≈ 32.7 µM) each time. Besides, the MIC with Trichoderma viride, with Candida albicans and in the experiment with Staphylococcus aureus was 25 µg/mL (≈ 32.7 µM) throughout.

Turning to `CCCCc1nc(Cl)c(C2CC(c3cc(Cl)cc(Br)c3O)=NN2c2nc(-c3ccc(Cl)cc3)cs2)[nH]1` (stereo not drawn), the “inhibition zone (IZ)” value in the experiment with Bacillus subtilis stood at 15 mm; with Escherichia coli it was 21 mm; with Salmonella enterica it was 18 mm; in the experiment with Aspergillus niger, 18 mm; with Penicillium chrysogenum, 16 mm; with Fusarium verticillioides, 10 mm. The “inhibition zone (IZ)” value came out at 15 mm in the experiment on Trichoderma viride, 16 mm in the experiment on Candida albicans and 16 mm with Staphylococcus aureus. Besides, the MIC with Bacillus subtilis amounted to 25 µg/mL (≈ 39.9 µM); against Escherichia coli it was 25 µg/mL (≈ 39.9 µM); with Salmonella enterica, 25 µg/mL (≈ 39.9 µM); against Aspergillus niger, 25 µg/mL (≈ 39.9 µM); against Penicillium chrysogenum, 25 µg/mL (≈ 39.9 µM); against Fusarium verticillioides, 50 µg/mL (≈ 79.9 µM). Besides, the MIC in the experiment on Trichoderma viride, against Candida albicans and in the experiment on Staphylococcus aureus was 25 µg/mL (≈ 39.9 µM) each time.

As for `CCCCc1nc(Cl)c(C2CC(c3cc(Br)cc(Br)c3O)=NN2c2nc(-c3ccc(Cl)cc3)cs2)[nH]1` (stereo not drawn), the “inhibition zone (IZ)” value in the experiment on Bacillus subtilis is listed as 21 mm; with Escherichia coli, 22 mm; with Salmonella enterica, 19 mm; in the experiment on Aspergillus niger, 20 mm; in the experiment with Penicillium chrysogenum it was 18 mm; in the experiment on Fusarium verticillioides, 14 mm. Moreover, the “inhibition zone (IZ)” value in the experiment on Trichoderma viride came out at 18 mm; with Candida albicans, 20 mm; with Staphylococcus aureus, 18 mm. Besides, the MIC in the experiment with Bacillus subtilis, with Escherichia coli, in the experiment on Salmonella enterica, in the experiment on Aspergillus niger, in the experiment on Penicillium chrysogenum and in the experiment on Fusarium verticillioides was 25 µg/mL (≈ 37.3 µM) in each case. The MIC in the experiment with Trichoderma viride, with Candida albicans and against Staphylococcus aureus was 25 µg/mL (≈ 37.3 µM) throughout.

For `CCCCc1nc(Cl)c(C2CC(c3ccc(Cl)cc3)=NN2c2nc(-c3ccc(Cl)cc3)cs2)[nH]1` (stereo not drawn), the “inhibition zone (IZ)” value with Bacillus subtilis was 14 mm; in the experiment on Escherichia coli, 16 mm; in the experiment with Salmonella enterica, 10 mm; in the experiment on Aspergillus niger, 12 mm; in the experiment with Penicillium chrysogenum, 10 mm; in the experiment on Fusarium verticillioides, 11 mm. The “inhibition zone (IZ)” value was determined as 11 mm in the experiment with Trichoderma viride, 14 mm in the experiment on Candida albicans and 12 mm in the experiment with Staphylococcus aureus. In addition, the MIC was determined as 50 µg/mL (≈ 94.2 µM) against Bacillus subtilis; 25 µg/mL (≈ 47.1 µM) against Escherichia coli; 50 µg/mL (≈ 94.2 µM) in the experiment with Salmonella enterica; 50 µg/mL (≈ 94.2 µM) in the experiment with Aspergillus niger; 50 µg/mL (≈ 94.2 µM) with Penicillium chrysogenum; 50 µg/mL (≈ 94.2 µM) with Fusarium verticillioides. In addition, the MIC in the experiment on Trichoderma viride stood at 50 µg/mL (≈ 94.2 µM); with Candida albicans it was 25 µg/mL (≈ 47.1 µM); against Staphylococcus aureus it was 50 µg/mL (≈ 94.2 µM).

On to `CCCCc1nc(Cl)c(C2CC(c3cc(C)cc(I)c3O)=NN2c2nc(-c3ccc(Cl)cc3)cs2)[nH]1` (stereo not drawn), for which the “inhibition zone (IZ)” value in the experiment on Bacillus subtilis is recorded as 12 mm; in the experiment on Escherichia coli, 14 mm; with Salmonella enterica it was 15 mm; in the experiment with Aspergillus niger, 14 mm; with Penicillium chrysogenum, 12 mm; with Fusarium verticillioides, 10 mm. The “inhibition zone (IZ)” value in the experiment with Trichoderma viride is recorded as 14 mm; with Candida albicans it was 11 mm; in the experiment on Staphylococcus aureus, 15 mm. For the same compound, the MIC with Bacillus subtilis came out at 50 µg/mL (≈ 76.6 µM); against Escherichia coli it was 50 µg/mL (≈ 76.6 µM); against Salmonella enterica it was 25 µg/mL (≈ 38.3 µM); against Aspergillus niger it was 25 µg/mL (≈ 38.3 µM); against Penicillium chrysogenum, 25 µg/mL (≈ 38.3 µM); in the experiment on Fusarium verticillioides, 50 µg/mL (≈ 76.6 µM). Moreover, the MIC came out at 25 µg/mL (≈ 38.3 µM) against Trichoderma viride, 50 µg/mL (≈ 76.6 µM) against Candida albicans and 25 µg/mL (≈ 38.3 µM) in the experiment on Staphylococcus aureus.

Take `CCCCc1nc(Cl)c(C2CC(c3cc(Cl)cc(I)c3O)=NN2c2nc(-c3ccc(Cl)cc3)cs2)[nH]1` (stereo not drawn): the “inhibition zone (IZ)” value with Bacillus subtilis was found to be 21 mm; in the experiment with Escherichia coli it was 20 mm; in the experiment with Salmonella enterica it was 16 mm; in the experiment with Aspergillus niger, 15 mm; with Penicillium chrysogenum, 14 mm; in the experiment on Fusarium verticillioides, 12 mm. Also, the figures for the “inhibition zone (IZ)” value in the experiment with Trichoderma viride, in the experiment with Candida albicans and in the experiment with Staphylococcus aureus were 16 mm, 15 mm and 18 mm, respectively. Also, the MIC in the experiment with Bacillus subtilis, against Escherichia coli, against Salmonella enterica, with Aspergillus niger, against Penicillium chrysogenum and with Fusarium verticillioides was 25 µg/mL (≈ 37.2 µM) throughout. In addition, the MIC against Trichoderma viride, in the experiment on Candida albicans and against Staphylococcus aureus was 25 µg/mL (≈ 37.2 µM) in each case.

Regarding `CCCCc1nc(Cl)c(C2CC(c3cc(C)ccc3O)=NN2c2nc(-c3ccc(Cl)cc3)cs2)[nH]1` (stereo not drawn), the “inhibition zone (IZ)” value is listed as 12 mm in the experiment on Bacillus subtilis; 11 mm in the experiment with Escherichia coli; 12 mm with Aspergillus niger; 11 mm in the experiment on Fusarium verticillioides; 8 mm in the experiment with Trichoderma viride; 10 mm with Candida albicans. The MIC was 50 µg/mL (≈ 95 µM) in the experiment on Bacillus subtilis; 50 µg/mL (≈ 95 µM) in the experiment with Escherichia coli; over 100 µg/mL against Salmonella enterica; 50 µg/mL (≈ 95 µM) with Aspergillus niger; over 100 µg/mL against Penicillium chrysogenum; 50 µg/mL (≈ 95 µM) in the experiment with Fusarium verticillioides. Moreover, the MIC is 50 µg/mL (≈ 95 µM) against Trichoderma viride, 50 µg/mL (≈ 95 µM) in the experiment with Candida albicans and over 100 µg/mL in the experiment on Staphylococcus aureus.
